Values after ≈ are worked out from the molar mass of the structure shown.
What was measured:
[1] = Selectivity index, ratio of CC50 for human HepG2 cells to MIC for antimycobacterial activity against Mycobacterium tuberculosis H37Rv ATCC 27294; format: toxicity; details: read-out: Selectivity Index
[2] = Cytotoxicity against mouse RAW264.7 cells assessed as reduction in cell viability incubated for 48 hrs by MTT assay; format: cell-based
In short: (§1)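 RAW 264.7 macrophages and HepG2 cells were cultured in DMEM at 37 °C, 5% CO2. For the assay, 10⁵ cells/well were preincubated for 24 h, then exposed to compounds at […] for 48 h, in duplicate. MTT (5 mg/mL in PBS) was added for 2 h and absorbance read at 570 nm. Untreated wells served as the negative control. CC50 obtained by regression analysis.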

[3] = system: Mycobacterium tuberculosis; experiment: Antimycobacterial activity against Mycobacterium tuberculosis H37Ra ATCC 25177 assessed as inhibition of bacterial growth incubated for 9 days by resazurin microtiter assay; format: functional; details: H37Ra ATCC 25177, 216 h, time 9 day
In short: (§2)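 REMA broth microdilution in 7H9-S medium, run in duplicate. Test compounds were serially two-fold diluted on the plate from 64 to 0.5 µg/mL. Inoculum taken from fresh Löwenstein-Jensen culture, adjusted to McFarland no. 1 and diluted 1:20. Plates were sealed and incubated at 37 °C in normal atmosphere for 9 days, then resazurin was added. Rifampicin and ethambutol served as standards. MIC reported in µg/mL.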

[4] = Cytotoxicity against human HepG2 cells assessed as reduction in cell viability incubated for 48 hrs by MTT assay; format: cell-based; in short: as §1
[5] = Cytotoxicity against African green monkey Vero cells assessed as reduction in cell viability measured after 5 days by MTT assay; format: cell-based; details: chlorocebus sabaeus, time 5 day
In short: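 Vero cells in DMEM with 10% inactivated FBS, plated at 1×10⁴ cells/well 24 h before treatment. Compounds were applied at 800, 400, 200, 100 and 50 µM, with at most 0.8% DMSO, for 5 days at 37 °C. MTT (1 mg/mL) was added for 4 h, formazan solubilised in DMSO and OD570 read. CC50 is the concentration giving a 50% reduction in absorbance.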

[6] = system: Mycobacterium tuberculosis; experiment: Antimycobacterial activity against Mycobacterium tuberculosis H37Rv ATCC 27294 assessed as inhibition of bacterial growth incubated for 9 days by resazurin microtiter assay; format: functional; details: H37Rv ATCC 27294, 216 h, time 9 day; in short: as §2
[7] = Selectivity index, ratio of CC50 for mouse RAW264.7 cells to MIC for antimycobacterial activity against Mycobacterium tuberculosis H37Rv ATCC 27294; format: toxicity; details: read-out: Selectivity Index
PC-3 = experiment: Cytotoxicity against human PC-3 cells assessed as inhibition of cell proliferation at 25 uM incubated for 72 hrs by MTT assay relative to control; format: functional; parameters: scale not given: the % may be the effect or the level left
In short: (§3)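 Tumor lines from NCI. PC-3, HCT-116 and NCIH-460 were grown in RPMI 1640; SKMEL-103 and AGP-01 in DMEM; all with 10% FBS at 37 °C, 5% CO2. Seeding was 0.3×10⁶ cells/mL for SKMEL-103 and AGP-01, 0.1×10⁶ for PC-3 and NCIH-460, and 0.7×10⁵ for HCT-116. Cells were exposed to compound at 25 µM for 72 h. Cells were centrifuged, 1% MTT added for 3 h, formazan dissolved in DMSO and read at 570 nm.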

SK-MEL-103 = experiment: Cytotoxicity against human SK-MEL-103 cells assessed as inhibition of cell proliferation at 25 uM incubated for 72 hrs by MTT assay relative to control; format: functional; parameters: scale not given: the % may be the effect or the level left; in short: as §3
HCT-116 = experiment: Cytotoxicity against human HCT-116 cells assessed as inhibition of cell proliferation at 25 uM incubated for 72 hrs by MTT assay relative to control; format: functional; parameters: scale not given: the % may be the effect or the level left; in short: as §3
NCI-H460 [8] = experiment: Cytotoxicity against human NCI-H460 cells assessed as inhibition of cell proliferation at 25 uM incubated for 72 hrs by MTT assay relative to control; format: functional; parameters: scale not given: the % may be the effect or the level left; in short: as §3
[9] = Cytotoxicity against human AGP01 cells assessed as inhibition of cell proliferation at 25 uM incubated for 72 hrs by MTT assay relative to control; format: functional; parameters: scale not given: the % may be the effect or the level left; in short: as §3
NCI-H460 [10] = experiment: Antiproliferative activity against human NCI-H460 cells assessed as inhibition of cell growth incubated for 72 hrs by MTT assay; format: functional, cell-based; details: NCI-H460, 72 h
In short: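 NCIH-460 cells in RPMI 1640 with 10% FBS at 0.1×10⁶ cells/mL, treated for 72 h at 37 °C, 5% CO2. MTT read-out: 1% MTT for 3 h, formazan dissolved in DMSO, absorbance at 570 nm. IC50 derived from absorbances by nonlinear regression.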

[11] = system: Mycobacterium tuberculosis; experiment: Antitubercular activity against Mycobacterium tuberculosis H37Rv; format: functional
[12] = system: Mycobacterium tuberculosis; experiment: Antimycobacterial activity against Mycobacterium tuberculosis H37Rv ATCC 27294 assessed as inhibition of bacterial growth by agar dilution method; format: functional

| SMILES | selectivity ratio [1] | CC50 at 48 h [2] | MIC [3] | CC50 at 48 h [4] | CC50 at 120 h [5] | MIC [6] | selectivity ratio [7] | Activity (PC-3) | Activity (SK-MEL-103) | Activity (HCT-116) | Activity (NCI-H460 [8]) | Activity [9] | IC50 (NCI-H460 [10]) | MIC [11] | MIC [12] |
| --- | --- | --- | --- | --- | --- | --- | --- | --- | --- | --- | --- | --- | --- | --- | --- |
| CC(=O)OC[C@H]1O[C@H](OC[C@@H](Cn2cc(CN(c3nc(-c4ccc(C)cc4)no3)C3CCCCC3)nn2)OC(C)=O)C=C[C@@H]1OC(C)=O | 2.3 | 45.3 µg/mL (≈ 68 µM) | 8 µg/mL (≈ 12 µM) | 36.8 µg/mL (≈ 55.2 µM) | 498 µM | 16 µg/mL (≈ 24 µM) | 2.83 |  |  |  |  |  |  |  |  |
| CC(=O)OC[C@H]1O[C@H](OC[C@@H](Cn2cc(CN(c3nc(-c4ccc(C(F)(F)F)cc4)no3)C3CCCCC3)nn2)OC(C)=O)C=C[C@@H]1OC(C)=O | 1.67 | 64.1 µg/mL (≈ 89 µM) | ≥ 64 µg/mL | 81.4 µg/mL (≈ 113 µM) | 706 µM | ≥ 64 µg/mL | < 1 |  |  |  |  |  |  |  |  |
| CC(=O)OC[C@H]1O[C@H](OC[C@@H](Cn2cc(CN(c3nc(-c4ccccc4)no3)C3CCCCC3)nn2)OC(C)=O)C=C[C@@H]1OC(C)=O | 1.24 | 28.6 µg/mL (≈ 43.8 µM) | 16 µg/mL (≈ 24.5 µM) | 19.9 µg/mL (≈ 30.5 µM) | 607 µM | 16 µg/mL (≈ 24.5 µM) | 1.78 |  |  |  |  |  |  |  |  |
| C#CCN(c1nc(-c2ccc(OC)cc2)no1)C1CCCCC1 | 1.13 | 28 µg/mL (≈ 89.8 µM) | ≥ 64 µg/mL | 72.5 µg/mL (≈ 233 µM) |  | 64 µg/mL (≈ 206 µM) | 0.46 | 23.7% | 37.3% | 40.7% | 69.1% | 57.3% | 1 µg/mL (≈ 3.21 µM) |  |  |
| C#CCN(c1nc(-c2ccc(F)cc2)no1)C1CCCCC1 | 0.64 | 20.9 µg/mL (≈ 69.9 µM) | 64 µg/mL (≈ 214 µM) | 41.1 µg/mL (≈ 137 µM) |  | 64 µg/mL (≈ 214 µM) | 0.32 | 25.4% | 47.3% | 44.9% | 50.5% | 50.4% | 1.16 µg/mL (≈ 3.88 µM) |  |  |
| C#CCN(c1nc(-c2cccc([N+](=O)[O-])c2)no1)C1CCCCC1 | < 0.71 | 34.2 µg/mL (≈ 105 µM) | ≥ 64 µg/mL | 45.5 µg/mL (≈ 139 µM) |  | ≥ 64 µg/mL | < 0.53 | 7.2% | 44.4% | 24.8% | 5.8% | 46% |  |  |  |
| C#CCOc1ccc(-c2noc(NC3CCCCC3)n2)cc1 | 3.7 | 38.3 µg/mL (≈ 129 µM) | 32 µg/mL (≈ 108 µM) | 119 µg/mL (≈ 399 µM) |  | 32 µg/mL (≈ 108 µM) | 1.29 | 64.2% | 62.8% | 43.3% | 75.7% | 2.6% | 5.3 µg/mL (≈ 17.8 µM) |  |  |
| CC(=O)OC[C@H]1O[C@H](OC[C@@H](Cn2cc(CN(c3nc(-c4ccc(F)cc4)no3)C3CCCCC3)nn2)OC(C)=O)C=C[C@@H]1OC(C)=O | < 0.45 | 31.5 µg/mL (≈ 46.9 µM) | ≥ 64 µg/mL | 28.8 µg/mL (≈ 42.9 µM) |  | ≥ 64 µg/mL | < 0.49 | 7.1% | 20.7% | 44.9% | 17.7% | 69.4% |  |  |  |
| CC(C)c1ccc(-c2nc(CN3CCN(c4ccnc5c(-c6cccnc6)cccc45)CC3)no2)cc1 |  |  |  |  |  |  |  |  |  |  |  |  |  | 0.25 µg/mL (≈ 0.51 µM) |  |
| CCCCCc1ccc(-c2cn(CC(O)COc3cccc4c3OCC3(CCCCC3)C4=O)nn2)cc1 (stereo not given) |  |  |  |  |  |  |  |  |  |  |  |  |  |  | 0.78 µg/mL (≈ 1.55 µM) |
| C#Cc1ccc(-c2noc(NC3CCCCC3)n2)cc1 | 1.69 | 19.8 µg/mL (≈ 74.1 µM) | 32 µg/mL (≈ 120 µM) | 54.2 µg/mL (≈ 203 µM) |  | 32 µg/mL (≈ 120 µM) | 0.62 | 46% | 40.1% | 60.7% | 34% | 44.4% |  |  |  |
| COc1ccc(-c2noc(N(Cc3cn(C[C@H](CO[C@@H]4C=C[C@H](OC(C)=O)[C@@H](COC(C)=O)O4)OC(C)=O)nn3)C3CCCCC3)n2)cc1 | 4.41 | 86.3 µg/mL (≈ 126 µM) | 16 µg/mL (≈ 23.4 µM) | 141 µg/mL (≈ 207 µM) | 575 µM | 32 µg/mL (≈ 46.9 µM) | 2.7 | 21.6% | 29.8% | 24.2% | 24.2% | 59.2% |  |  |  |
| COc1cccc2c1C(=O)c1c(O)c3c(c(O)c1C2=O)C[C@@](O)(C(=O)CO)C[C@@H]3O[C@H]1C[C@H](N)[C@H](O)[C@H](C)O1 [DOXORUBICIN] |  |  |  |  |  |  |  |  |  |  |  |  | 0.08 µg/mL (≈ 0.147 µM) |  |  |
